# Assay outcomes (PubChem BioAssay)
# Rows were chosen to be rich in hits. Some 3.1% of all compounds tested hit in one or more screens of this group.
# CHO parental Ca – signal in parental CHO cells, OX1R antagonist counter-screen | parental CHO-K1, ATP-induced calcium, Fluo-8 fluorescence | inhibition, % at 5.6 µM | 330,000 tested, 0.63% active | AID 463079;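 active = inhibition above that plate's mean sample inhibition plus 3 SD, cut at about 26% in these data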;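 note: 0% = ATP-challenged DMSO wells and 100% = DMSO wells without ATP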
#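 material = parental CHO cells | also added = ATP as calcium-mobilizing challenge | dosing = single point at 5.6 µM | detection = intracellular calcium via Fluo-8 no-wash fluorescent dye | read-out = % inhibition | benchmarks = low control ATP plus DMSO, high control DMSO only | repeats = one well per compound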
# OX1R antag-1 – blocks the human orexin 1 receptor; inhibition, % at 5 µM; O43613; CHO/OX1R cells, Fluo-8 calcium fluorescence, orexin A; 330,000 tested, 0.43% active; AID 434989;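 active = inhibition above its plate's threshold, mean inhibition of all tested compounds on the plate plus 3 SD, cut at about 37% in these data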;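 note: 0% = orexin A challenge wells and 100% = SB-334867-A antagonist wells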
# Target sequence (O43613 whole entry, looked up): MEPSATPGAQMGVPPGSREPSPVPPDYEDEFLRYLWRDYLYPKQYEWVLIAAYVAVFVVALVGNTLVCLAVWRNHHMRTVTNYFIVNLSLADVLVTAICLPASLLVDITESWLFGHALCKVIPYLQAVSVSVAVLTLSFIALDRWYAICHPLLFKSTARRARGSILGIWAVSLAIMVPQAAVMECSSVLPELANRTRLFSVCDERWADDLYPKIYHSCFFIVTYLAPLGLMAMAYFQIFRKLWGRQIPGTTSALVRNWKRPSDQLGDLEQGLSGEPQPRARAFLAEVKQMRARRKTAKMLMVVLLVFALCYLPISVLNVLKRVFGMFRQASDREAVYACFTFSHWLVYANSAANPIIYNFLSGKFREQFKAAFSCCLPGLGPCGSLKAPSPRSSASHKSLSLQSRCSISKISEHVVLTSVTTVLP
# GalR3 antag – human GalR3 antagonism. inhibition, % at 3 µM. O60755. HEK293 GalR3-CNG cAMP membrane potential fluorescence; galR3 body fused to GalR1 C-terminus. 360,000 tested, 0.44% active;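 active = inhibition above the screen-wide average plus 3 SD, cut at about 13% in these data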;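 note: forskolin and galanin both at EC90 stimulate the cells; cAMP rise reported by CNG channel membrane potential dye signal; 0% = forskolin plus galanin with DMSO and 100% = forskolin alone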
# GPR7 antag – blocks human GPR7 receptor signaling | GPR7-expressing cells, fluorescence antagonist assay | inhibition, % at 4.4 µM | 290,000 tested, 1.1% active; in the data active = inhibition above about 16%, passing the limit was not always enough;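 note: cells stimulated with the agonist NPW; 0% = agonist with vehicle and 100% = vehicle without agonist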
# OX1R antag-2 – OX1R (human) antagonism | OX1R-expressing cells, FRET antagonist read-out | inhibition, % at 6.6 µM | 330,000 tested, 1.8% active | AID 485270; in the data active = inhibition mostly above about 38%, no sharp cut-off; inactive = mostly below about 40%;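 note: 0% = agonist challenge alone and 100% = reference antagonist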
# An asterisk follows results filed as active; . = not tested or not shown.
SMILES,CHO parental Ca,OX1R antag-1,GalR3 antag,GPR7 antag,OX1R antag-2
CC1(C)N([O-])C(c2cccs2)=C[N+]1=O,28.9*,-5.4,1.2,0.0,6.7
O=C(NCCc1ccccc1)C1CCCN(S(=O)(=O)c2cccc3nsnc23)C1 (centres undefined),-30.3,-25.1,2.5,-17.5,36.2
CC1=C(C(=O)N2CCCCCC2)CC(CC(=O)NC2CC2)C(=O)N1Cc1ccccc1 (centres undefined),.,.,-3.1,.,.
C=C1C(=O)C2=CC1CCC(=O)C1(C)CCC(OC(C)=O)C(C)(C)C1CC2O (centres undefined),.,.,-0.9,.,.
Oc1ccc(C[C@H]2CNC(=S)N2CC2CCCN2C[C@H](Cc2ccccc2)N2C[C@H](Cc3ccc(O)cc3)N(CC3CCCCC3)C2=S)cc1 (some centres undefined),.,.,-3.7,.,.
CCc1ccc(CNC(=O)CCCn2c(=O)c3cccn3c3cccnc32)cc1,-25.3,-15.7,-1.5,-7.3,9.7
O=C(NCCCN1CCN(Cc2ccccc2)CC1)C1CCN(S(=O)(=O)N2CCC3(CC2)OCCO3)CC1,-5.0,-6.0,-0.2,-3.4,27.5
COc1cccc(/C=N/NC(=O)c2cc3c(OC)c(OC)ccc3[nH]2)c1OC,.,.,-4.3,7.9,.
CCOc1ccccc1CNS(=O)(=O)c1ccc(-c2cnc(C3CC3)o2)cc1,33.2*,24.2,11.7,0.6,45.0
O=C(O)C1=C[C@@H](c2ccccc2)C[C@@H](OCCCCO)O1,-7.5,-13.5,-1.2,.,17.9
CCCn1c(=N)c(C(=O)NCC2CCCO2)cc2c(=O)n3cccc(C)c3nc21 (centres undefined),-5.0,-7.5,-3.0,-3.0,56.0*
COc1ccc(CCNC(=O)Cn2ccc3cc(S(=O)(=O)N4CCCC4)ccc32)cc1OC,-15.1,8.8,-3.3,-9.4,57.2*
Cc1ccccc1NC1=C/C(=N\S(=O)(=O)c2cccs2)c2ccccc2C1=O,-18.6,-29.0,-7.9,-6.7,38.7
CCNC(=O)COC(=O)CNC(=O)c1cc(Cl)cc([N+](=O)[O-])c1,-6.7,-12.2,-3.5,-0.9,41.1*
Cn1c(=O)c2c(ncn2CC(=O)OCC(=O)c2ccc(Br)cc2)n(C)c1=O,.,.,-0.6,.,.
CCn1c2ccccc2c2cc(NC(=O)CSc3nnc(-c4ccccc4OC)n3N)ccc21,-11.0,-10.1,-4.3,-9.7,55.9*
O=C(N/N=C/c1ccc(Cl)c([N+](=O)[O-])c1)C1CC1,1.0,7.9,2.1,3.1,59.1*
CN(CC(=O)Nc1ccc(F)cc1[N+](=O)[O-])C1CCS(=O)(=O)C1 (centres undefined),-2.4,16.4,-3.7,.,34.2*
O=C(c1cccc(S(=O)(=O)N2CCCC2)c1)c1nnc(-c2ccncc2)o1,-1.9,-8.6,-0.2,-8.2,43.0*
COc1ccccc1OCCCc1c(C)n[nH]c1C,-9.5,-7.1,-6.2,1.0,5.2
COCc1[nH]nc2c1C(c1ccc3c(c1)OCO3)N(Cc1ccccc1)C2=O (centres undefined),.,.,-6.1,.,.
Nc1ccn([C@@H]2O[C@H](C(=O)N3CCN(C(=O)C(F)(F)F)CC3)[C@@H](O)[C@H]2O)c(=O)n1,.,.,-8.6,.,.
COc1ccc(C(=O)Oc2ccc[nH]c2=O)cc1,4.8,-12.1,-8.5,5.2,11.1
CCN(CC)C(=O)CSc1nc(-c2cccs2)cc(-c2cccs2)c1C#N,58.0*,2.7,-4.7,-7.8,23.9
O=C(N/N=C/c1ccc(OCc2ccccc2)cc1)c1cccs1,-18.9,8.0,1.3,16.5,60.3*
SMILES,CHO parental Ca,OX1R antag-1,GalR3 antag,GPR7 antag,OX1R antag-2
Cc1nc(SCCc2nc3ccccc3[nH]2)c2oc3ccccc3c2n1,-15.5,30.7,-1.0,.,59.3*
O=C(CO)c1c[nH]c2ccccc12,.,.,-7.0,.,.
O=C1OC(Cc2ccccc2)(c2ccccc2)c2ccccc21 (centres undefined),.,.,-5.2,.,.
COC(=O)C1=C(C)NC2=C(C(=O)CC(c3cccs3)C2)C1c1ccsc1 (centres undefined),-9.7,-20.6,-0.7,21.8*,22.1
CCCCN(C(=O)c1cc(=O)[nH]c2ccccc12)c1c(N)n(CCC)c(=O)[nH]c1=O,-7.6,-19.2,.,-12.2,80.4*
Cc1cc(OCC(=O)Nc2ccncc2)ccc1Cl,30.2*,3.2,-6.1,11.8,35.1
O=C(CN1C(=O)/C(=C/c2ccccc2)SC1=S)NNC(=O)c1ccccc1O,0.1,-5.7,-9.3,-4.0,13.8
CCCN1C(=O)c2n[nH]c(C(C)C)c2C1c1cccc(C(F)(F)F)c1 (centres undefined),.,.,-5.7,.,.
COc1ccc(S(=O)(=O)/N=C2\C=C(Nc3ccc(O)cc3)C(=O)c3ccccc32)cc1,-23.3,0.4,-8.8,-28.0,27.5
CC(O)CNc1cc(N)c([N+](=O)[O-])cc1[N+](=O)[O-] (centres undefined),-0.9,3.1,9.4,-3.3,72.5*
